In ChEMBL document CHEMBL5058577, “EUbOPEN Chemogenomics Library 2 (Multiplex)” (2022):

System: Fibroblast
Assay: Multiplex assay against human fibroblast
Type: toxicity, cell-based
Summary of the method: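 Phenotypes for tubulin, mitochondrial mass and membrane permeability are expressed as per cents of healthy-nucleus cells. Cells were stained live at seeding with Hoechst33342, BioTracker Green Microtubule Cytoskeleton Dye, MitoTracker Red and Annexin V Alexa Fluor 680, then imaged after compound addition on a CQ1 microscope at 37°C and 5% CO2. Machine-learning gating in CellPathfinder separated Hoechst high-intensity objects from normal cells, divided normal cells by nuclear state (healthy, pyknosed, fragmented) and divided pyknosed cells into mitotic or apoptotic.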

[1] = 12 h, 1 µM, compound concentration 1 uM, replicate 1
[2] = 12 h, 1 µM, compound concentration 1 uM, replicate 2
[3] = 12 h, 10 µM, compound concentration 10 uM, replicate 1
[4] = 12 h, 10 µM, compound concentration 10 uM, replicate 2
[5] = 24 h, 1 µM, compound concentration 1 uM, replicate 1
[6] = 24 h, 1 µM, compound concentration 1 uM, replicate 2
[7] = 24 h, 10 µM, compound concentration 10 uM, replicate 1
[8] = 24 h, 10 µM, compound concentration 10 uM, replicate 2
[9] = 48 h, 1 µM, compound concentration 1 uM, replicate 1
[10] = 48 h, 1 µM, compound concentration 1 uM, replicate 2
[11] = 48 h, 10 µM, compound concentration 10 uM, replicate 1
[12] = 48 h, 10 µM, compound concentration 10 uM, replicate 2

## COc1c(C)cc(NC(=O)c2nn(Cc3ccc(F)cc3)c3c2CN(C(=O)c2ccc[nH]2)C[C@]3(C)C(N)=O)cc1C
[1]
  Population Apoptotic (%): 42%
  Population Fragmented Nuclei (%): 21%
  Population Healthy Nuclei (%): 58%
  Population Hoechst High Intensity Objects (%): 2%
  Population Membrane Permeable-Phenotype (%): 1%
  Population Mitochondria Different-Phenotype (%): 18%
  Population Mitotic Cells (%): 57%
  Population Normal (%): 97%
  Population Pyknosed Nuclei (%): 20%
  Population Tubulin-Different-Phenotype (%): 64%
  Total Cell Count: 95
[2]
  Population Apoptotic (%): 46%
  Population Fragmented Nuclei (%): 16%
  Population Healthy Nuclei (%): 51%
  Population Hoechst High Intensity Objects (%): 3%
  Population Membrane Permeable-Phenotype (%): 6%
  Population Mitochondria Different-Phenotype (%): 11%
  Population Mitotic Cells (%): 53%
  Population Normal (%): 96%
  Population Pyknosed Nuclei (%): 31%
  Population Tubulin-Different-Phenotype (%): 72%
  Total Cell Count: 86
[3]
  Population Apoptotic (%): 47%
  Population Fragmented Nuclei (%): 12%
  Population Healthy Nuclei (%): 58%
  Population Hoechst High Intensity Objects (%): 1%
  Population Membrane Permeable-Phenotype (%): 0%
  Population Mitochondria Different-Phenotype (%): 25%
  Population Mitotic Cells (%): 52%
  Population Normal (%): 98%
  Population Pyknosed Nuclei (%): 29%
  Population Tubulin-Different-Phenotype (%): 90%
  Total Cell Count: 166
[4]
  Population Apoptotic (%): 52%
  Population Fragmented Nuclei (%): 29%
  Population Healthy Nuclei (%): 38%
  Population Hoechst High Intensity Objects (%): 2%
  Population Membrane Permeable-Phenotype (%): 6%
  Population Mitochondria Different-Phenotype (%): 30%
  Population Mitotic Cells (%): 47%
  Population Normal (%): 97%
  Population Pyknosed Nuclei (%): 32%
  Total Cell Count: 115
[5]
  Population Apoptotic (%): 66%
  Population Fragmented Nuclei (%): 25%
  Population Healthy Nuclei (%): 61%
  Population Hoechst High Intensity Objects (%): 3%
  Population Membrane Permeable-Phenotype (%): 1%
  Population Mitochondria Different-Phenotype (%): 17%
  Population Mitotic Cells (%): 33%
  Population Normal (%): 96%
  Population Pyknosed Nuclei (%): 12%
  Population Tubulin-Different-Phenotype (%): 45%
  Total Cell Count: 96
[6]
  Population Apoptotic (%): 48%
  Population Fragmented Nuclei (%): 31%
  Population Healthy Nuclei (%): 38%
  Population Hoechst High Intensity Objects (%): 6%
  Population Membrane Permeable-Phenotype (%): 8%
  Population Mitotic Cells (%): 51%
  Population Normal (%): 93%
  Population Pyknosed Nuclei (%): 30%
  Population Tubulin-Different-Phenotype (%): 67%
  Total Cell Count: 95
[7]
  Population Apoptotic (%): 65%
  Population Fragmented Nuclei (%): 14%
  Population Healthy Nuclei (%): 64%
  Population Hoechst High Intensity Objects (%): 3%
  Population Membrane Permeable-Phenotype (%): 0%
  Population Mitochondria Different-Phenotype (%): 47%
  Population Mitotic Cells (%): 34%
  Population Normal (%): 96%
  Population Pyknosed Nuclei (%): 20%
  Population Tubulin-Different-Phenotype (%): 90%
  Total Cell Count: 159
[8]
  Population Apoptotic (%): 43%
  Population Fragmented Nuclei (%): 30%
  Population Healthy Nuclei (%): 47%
  Population Hoechst High Intensity Objects (%): 4%
  Population Membrane Permeable-Phenotype (%): 8%
  Population Mitochondria Different-Phenotype (%): 26%
  Population Mitotic Cells (%): 56%
  Population Normal (%): 95%
  Population Pyknosed Nuclei (%): 21%
  Population Tubulin-Different-Phenotype (%): 82%
  Total Cell Count: 110
[9]
  Population Apoptotic (%): 87%
  Population Fragmented Nuclei (%): 29%
  Population Healthy Nuclei (%): 61%
  Population Hoechst High Intensity Objects (%): 7%
  Population Membrane Permeable-Phenotype (%): 0%
  Population Mitochondria Different-Phenotype (%): 10%
  Population Mitotic Cells (%): 12%
  Population Normal (%): 92%
  Population Pyknosed Nuclei (%): 8%
  Population Tubulin-Different-Phenotype (%): 45%
  Total Cell Count: 99
[10]
  Population Apoptotic (%): 70%
  Population Fragmented Nuclei (%): 34%
  Population Healthy Nuclei (%): 45%
  Population Hoechst High Intensity Objects (%): 5%
  Population Membrane Permeable-Phenotype (%): 10%
  Population Mitotic Cells (%): 29%
  Population Normal (%): 94%
  Population Pyknosed Nuclei (%): 19%
  Population Tubulin-Different-Phenotype (%): 69%
  Total Cell Count: 91
[11]
  Population Apoptotic (%): 60%
  Population Fragmented Nuclei (%): 22%
  Population Healthy Nuclei (%): 60%
  Population Hoechst High Intensity Objects (%): 4%
  Population Membrane Permeable-Phenotype (%): 0%
  Population Mitochondria Different-Phenotype (%): 54%
  Population Mitotic Cells (%): 39%
  Population Normal (%): 95%
  Population Pyknosed Nuclei (%): 17%
  Population Tubulin-Different-Phenotype (%): 92%
  Total Cell Count: 166
[12]
  Population Apoptotic (%): 77%
  Population Fragmented Nuclei (%): 41%
  Population Healthy Nuclei (%): 51%
  Population Hoechst High Intensity Objects (%): 2%
  Population Membrane Permeable-Phenotype (%): 3%
  Population Mitochondria Different-Phenotype (%): 16%
  Population Mitotic Cells (%): 22%
  Population Normal (%): 97%
  Population Pyknosed Nuclei (%): 7%
  Population Tubulin-Different-Phenotype (%): 75%
  Total Cell Count: 122
